Source: paper PMC6720533 (Biomolecules & Therapeutics, 2019)

Columns and labels:
SAPK2a = SAPK2a (Homo sapiens, UniProt Q16539); test: Kinase activity screening; format: biochemical; conditions: FX-9 at 2.5 μM, ATP at Km (90 μM)
Procedure, shortened: (§1)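 Radiometric kinase-panel screen of 58 human kinases, measuring substrate phosphorylation. […] Activity is given as % of the mean positive-control kinase activity (100%). Below 30% counts as a strong hit, 30–70% as a partial hit, and above 70% as no hit.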

Lyn = Lyn (Homo sapiens, UniProt P07948); test: Kinase activity screening; format: biochemical; conditions: FX-9 at 2.5 μM, ATP at Km (70 μM)
Chain of Lyn (P07948 whole entry): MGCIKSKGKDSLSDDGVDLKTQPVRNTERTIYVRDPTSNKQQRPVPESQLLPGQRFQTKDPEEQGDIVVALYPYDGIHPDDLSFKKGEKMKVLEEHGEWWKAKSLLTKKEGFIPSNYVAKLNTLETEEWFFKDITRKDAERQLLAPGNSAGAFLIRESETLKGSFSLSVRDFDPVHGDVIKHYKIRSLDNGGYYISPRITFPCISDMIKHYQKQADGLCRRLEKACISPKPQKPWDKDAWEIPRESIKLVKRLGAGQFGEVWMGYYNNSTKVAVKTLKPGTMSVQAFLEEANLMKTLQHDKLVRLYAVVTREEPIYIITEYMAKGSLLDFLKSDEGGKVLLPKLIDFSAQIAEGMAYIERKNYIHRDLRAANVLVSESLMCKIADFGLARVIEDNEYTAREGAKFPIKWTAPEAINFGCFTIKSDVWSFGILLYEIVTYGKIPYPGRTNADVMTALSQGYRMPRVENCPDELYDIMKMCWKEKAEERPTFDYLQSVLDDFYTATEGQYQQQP
Procedure, shortened: (§2)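 Radiometric substrate-phosphorylation screen covering a panel of 58 human kinases run by a contract service. […] Activity is given as a percentage of mean activity in positive control samples (100%). Values <30% were scored strong hits, 30–70% partial hits and >70% no hit.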

Fyn = Fyn (Homo sapiens, UniProt P06241); test: Kinase activity screening; format: biochemical; conditions: FX-9 at 2.5 μM, ATP at Km (70 μM)
Procedure, shortened: as §2

CK2α2 = CK2α2 (Homo sapiens, UniProt P19784); test: Kinase activity screening; format: biochemical; conditions: FX-9 at 2.5 μM, ATP at Km (10 μM)
Procedure, shortened: as §2

MLK1 = MLK1 (Homo sapiens, UniProt P80192); test: Kinase activity screening; format: biochemical; conditions: FX-9 at 2.5 μM, ATP at Km (45 μM)
Chain of MLK1 (P80192 whole entry): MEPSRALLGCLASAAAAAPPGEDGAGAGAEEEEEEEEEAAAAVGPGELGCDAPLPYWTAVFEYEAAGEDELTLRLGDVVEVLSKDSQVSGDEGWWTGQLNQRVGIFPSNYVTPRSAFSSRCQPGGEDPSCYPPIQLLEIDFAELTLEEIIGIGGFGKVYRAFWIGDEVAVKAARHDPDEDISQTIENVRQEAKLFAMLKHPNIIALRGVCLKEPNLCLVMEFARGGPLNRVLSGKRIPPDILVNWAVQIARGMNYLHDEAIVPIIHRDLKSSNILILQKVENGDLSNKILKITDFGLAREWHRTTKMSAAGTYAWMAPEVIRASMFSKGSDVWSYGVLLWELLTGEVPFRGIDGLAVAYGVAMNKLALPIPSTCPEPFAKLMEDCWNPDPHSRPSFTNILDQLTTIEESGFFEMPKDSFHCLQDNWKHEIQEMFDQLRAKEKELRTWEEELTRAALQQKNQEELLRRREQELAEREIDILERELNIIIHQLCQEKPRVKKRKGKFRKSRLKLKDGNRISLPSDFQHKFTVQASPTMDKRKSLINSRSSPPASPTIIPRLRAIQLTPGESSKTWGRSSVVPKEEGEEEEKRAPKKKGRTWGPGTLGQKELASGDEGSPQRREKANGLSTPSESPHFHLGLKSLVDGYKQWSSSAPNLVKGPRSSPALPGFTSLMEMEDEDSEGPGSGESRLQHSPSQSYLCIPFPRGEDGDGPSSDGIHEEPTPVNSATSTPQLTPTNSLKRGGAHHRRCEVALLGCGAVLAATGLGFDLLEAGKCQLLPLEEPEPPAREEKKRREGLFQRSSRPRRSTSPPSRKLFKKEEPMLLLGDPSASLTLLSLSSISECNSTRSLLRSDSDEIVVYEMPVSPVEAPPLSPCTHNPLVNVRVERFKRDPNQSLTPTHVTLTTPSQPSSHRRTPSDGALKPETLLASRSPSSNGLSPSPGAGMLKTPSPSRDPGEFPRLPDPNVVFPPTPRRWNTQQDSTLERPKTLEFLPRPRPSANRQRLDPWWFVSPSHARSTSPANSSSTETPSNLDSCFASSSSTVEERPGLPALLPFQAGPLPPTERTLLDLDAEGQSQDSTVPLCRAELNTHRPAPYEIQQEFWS
Procedure, shortened: as §2

Rsk1 = Rsk1 (Homo sapiens, UniProt Q15418); test: Kinase activity screening; format: biochemical; conditions: FX-9 at 2.5 μM, ATP at Km (45 μM)
Procedure, shortened: as §1

cleaved caspase 3 = test: Western blot, SEM cells; format: cell-based, human; conditions: 2.5 μM and 5.0 μM, 48 h
Procedure, shortened: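 SEM and RS4;11 cells were exposed to 2.5 or 5.0 μM test compound, or DMSO, for 48 h. Lysates of 1–5×10^6 cells were made in RIPA buffer with sonication. Cleaved caspase 3 was detected by western blot on PVDF with near-infrared imaging, using GAPDH as loading control.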

RS4;11 cells = test: Cell morphology, May Grünwald Giemsa staining; format: cell-based, human; conditions: 48 h
MSK2 = MSK2 (Homo sapiens, UniProt O75676); test: Kinase activity screening; format: biochemical; conditions: FX-9 at 2.5 μM, ATP at Km (45 μM)
Chain of MSK2 (O75676 whole entry): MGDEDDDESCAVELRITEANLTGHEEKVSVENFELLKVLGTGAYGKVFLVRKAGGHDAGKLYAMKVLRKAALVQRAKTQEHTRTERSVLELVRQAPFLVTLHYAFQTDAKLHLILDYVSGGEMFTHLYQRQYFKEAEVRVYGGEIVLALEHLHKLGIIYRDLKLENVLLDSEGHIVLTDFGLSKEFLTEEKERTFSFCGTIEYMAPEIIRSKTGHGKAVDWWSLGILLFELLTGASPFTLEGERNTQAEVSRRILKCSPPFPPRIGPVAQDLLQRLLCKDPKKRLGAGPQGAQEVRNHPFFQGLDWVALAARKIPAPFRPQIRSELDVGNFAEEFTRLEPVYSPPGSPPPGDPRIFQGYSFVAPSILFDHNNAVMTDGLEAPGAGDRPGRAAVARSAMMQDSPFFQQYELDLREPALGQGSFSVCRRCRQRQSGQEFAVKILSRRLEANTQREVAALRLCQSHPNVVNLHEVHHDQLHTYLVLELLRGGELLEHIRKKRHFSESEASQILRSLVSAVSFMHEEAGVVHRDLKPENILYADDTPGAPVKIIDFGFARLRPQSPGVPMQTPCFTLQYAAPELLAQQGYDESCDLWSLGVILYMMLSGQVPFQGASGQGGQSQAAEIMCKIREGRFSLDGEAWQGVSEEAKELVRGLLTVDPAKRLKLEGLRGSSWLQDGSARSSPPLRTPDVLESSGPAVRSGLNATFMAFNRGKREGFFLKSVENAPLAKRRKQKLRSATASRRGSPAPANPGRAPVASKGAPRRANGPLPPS
Procedure, shortened: as §2

SEM cells = test: WST-1 metabolic activity assay; format: cell-based; conditions: Homo sapiens, 72 h, read-out: metabolic activity
Procedure, shortened: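 Test compound came from a 10 mM DMSO stock. Cells were seeded at 5×10^4/well in triplicate with 5 or 10 μM final compound; controls got matched DMSO. After 72 h at 37°C, 5% CO2, WST-1 was added for a further 3 h. Absorbance was read at 450 nm (reference 620 nm), and metabolic activity given as % of DMSO control.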

LOK = LOK (Homo sapiens, UniProt O94804); test: Kinase activity screening; format: biochemical; conditions: FX-9 at 2.5 μM, ATP at Km (120 μM)
Procedure, shortened: as §2

CDK2/cyclinA = CDK2/cyclinA (Homo sapiens, UniProt P24941); test: Kinase activity screening; format: biochemical; conditions: FX-9 at 2.5 μM, ATP at Km (45 μM)
Procedure, shortened: as §2

ROCK-I = ROCK-I (Homo sapiens, UniProt Q13464); test: Kinase activity screening; format: biochemical; conditions: FX-9 at 2.5 μM, ATP at Km (70 μM)
Procedure, shortened: as §1

Plk3 = Plk3 (Homo sapiens, UniProt Q9H4B4); test: Kinase activity screening; format: biochemical; conditions: FX-9 at 2.5 μM, ATP at Km (70 μM)
Procedure, shortened: as §1

CK1γ1 = CK1γ1 (Homo sapiens, UniProt Q9HCP0); test: Kinase activity screening; format: biochemical; conditions: FX-9 at 2.5 μM, ATP at Km (15 μM)
Procedure, shortened: as §2

TAK1 = TAK1 (Homo sapiens, UniProt O43318); test: Kinase activity screening; format: biochemical; conditions: FX-9 at 2.5 μM, ATP at Km (45 μM)
Chain of TAK1 (O43318 1-303 limits assumed): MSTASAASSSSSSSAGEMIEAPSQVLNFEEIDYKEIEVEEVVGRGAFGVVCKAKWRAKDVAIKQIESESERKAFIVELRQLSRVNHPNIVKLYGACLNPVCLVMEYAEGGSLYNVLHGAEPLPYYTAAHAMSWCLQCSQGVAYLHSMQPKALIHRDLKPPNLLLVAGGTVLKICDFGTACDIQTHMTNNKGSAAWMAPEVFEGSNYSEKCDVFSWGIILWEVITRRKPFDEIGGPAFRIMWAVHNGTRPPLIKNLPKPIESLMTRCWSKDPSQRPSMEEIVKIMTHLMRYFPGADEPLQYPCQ
Procedure, shortened: as §1

AMPKα1 = AMPKα1 (Homo sapiens, UniProt Q13131); test: Kinase activity screening; format: biochemical; conditions: FX-9 at 2.5 μM, ATP at Km (45 μM)
Chain of AMPKα1 (Q13131 whole entry): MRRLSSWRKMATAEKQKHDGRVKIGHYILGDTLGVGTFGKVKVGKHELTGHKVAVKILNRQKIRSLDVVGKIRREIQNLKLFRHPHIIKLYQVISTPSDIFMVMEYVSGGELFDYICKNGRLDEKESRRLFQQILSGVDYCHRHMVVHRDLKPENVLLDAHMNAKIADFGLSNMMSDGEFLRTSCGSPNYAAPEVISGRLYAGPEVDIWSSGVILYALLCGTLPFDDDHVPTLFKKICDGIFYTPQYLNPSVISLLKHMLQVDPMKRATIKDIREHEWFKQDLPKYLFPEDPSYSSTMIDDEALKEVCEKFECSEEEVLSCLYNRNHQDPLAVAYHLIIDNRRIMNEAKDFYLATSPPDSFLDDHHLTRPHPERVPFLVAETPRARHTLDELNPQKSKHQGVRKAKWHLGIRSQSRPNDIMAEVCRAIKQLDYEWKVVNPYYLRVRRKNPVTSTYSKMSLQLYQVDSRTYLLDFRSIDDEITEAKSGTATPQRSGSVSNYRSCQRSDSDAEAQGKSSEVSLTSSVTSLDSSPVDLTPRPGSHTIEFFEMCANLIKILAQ
Chain of AMPKα1 (Q9Y478 whole entry partner): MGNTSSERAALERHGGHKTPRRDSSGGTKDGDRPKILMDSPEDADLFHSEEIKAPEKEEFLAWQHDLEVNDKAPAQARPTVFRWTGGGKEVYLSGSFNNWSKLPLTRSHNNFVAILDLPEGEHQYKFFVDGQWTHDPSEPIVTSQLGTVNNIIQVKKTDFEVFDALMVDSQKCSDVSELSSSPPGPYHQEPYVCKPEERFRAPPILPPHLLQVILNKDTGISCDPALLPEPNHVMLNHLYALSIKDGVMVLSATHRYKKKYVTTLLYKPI
Chain of AMPKα1 (P54619 whole entry partner): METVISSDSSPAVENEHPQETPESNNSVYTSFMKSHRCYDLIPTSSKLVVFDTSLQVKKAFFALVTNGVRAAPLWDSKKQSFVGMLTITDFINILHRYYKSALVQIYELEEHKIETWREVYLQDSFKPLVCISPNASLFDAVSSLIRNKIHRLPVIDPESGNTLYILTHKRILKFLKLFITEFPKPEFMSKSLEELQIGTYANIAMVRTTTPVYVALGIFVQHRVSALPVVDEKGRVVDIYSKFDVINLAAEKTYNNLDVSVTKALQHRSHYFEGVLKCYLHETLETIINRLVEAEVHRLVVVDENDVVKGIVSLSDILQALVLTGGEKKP
Procedure, shortened: as §2

PKCα = PKCα (Homo sapiens, UniProt P17252); test: Kinase activity screening; format: biochemical; conditions: FX-9 at 2.5 μM, ATP at Km (45 μM)
Procedure, shortened: as §2

CaMKI = CaMKI (Homo sapiens, UniProt Q14012); test: Kinase activity screening; format: biochemical; conditions: FX-9 at 2.5 μM, ATP at Km (200 μM)
Chain of CaMKI (Q14012 whole entry): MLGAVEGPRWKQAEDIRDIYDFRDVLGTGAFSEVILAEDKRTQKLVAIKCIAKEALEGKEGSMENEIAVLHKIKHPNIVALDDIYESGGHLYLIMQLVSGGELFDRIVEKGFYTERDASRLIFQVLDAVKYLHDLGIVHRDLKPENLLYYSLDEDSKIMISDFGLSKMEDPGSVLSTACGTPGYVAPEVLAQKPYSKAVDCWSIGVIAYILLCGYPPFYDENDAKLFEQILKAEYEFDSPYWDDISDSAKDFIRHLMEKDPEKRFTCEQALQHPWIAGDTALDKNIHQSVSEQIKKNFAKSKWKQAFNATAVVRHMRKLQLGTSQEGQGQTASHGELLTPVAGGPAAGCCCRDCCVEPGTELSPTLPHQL
Procedure, shortened: as §2

Cc1ccc(-c2cc3ccccc3c(N)n2)cc1 [FX-9, 3-(p-Tolyl)isoquinolin-1-amine]
Kinase activity (% control) (SAPK2a): 98 % control
Kinase activity (% control) (Lyn): 87 % control
Kinase activity (% control) (Fyn): 97 % control
Kinase activity (% control) (CK2α2): 95 % control
Kinase activity (% control) (MLK1): 84 % control
Kinase activity (% control) (Rsk1): 95 % control
cleaved caspase 3 protein (western blot) (cleaved caspase 3): increased amount of cleaved caspase 3
cellular morphology (light microscopy) (RS4;11 cells; RS4;11, 1.0 μM): increased amount of vacuoles and karyopyknosis
cellular morphology (light microscopy) (RS4;11 cells; RS4;11, 2.5 μM): Extensive cytoplasmic vacuolization, karyopyknosis, and karyolysis
Kinase activity (% control) (MSK2): 89 % control
activity at 5 µM (SEM cells): 1.2%
activity at 10 µM (SEM cells): 0.6%
Kinase activity (% control) (LOK): 101 % control
Kinase activity (% control) (CDK2/cyclinA): 90 % control
Kinase activity (% control) (ROCK-I): 93 % control
Kinase activity (% control) (Plk3): 99 % control
Kinase activity (% control) (CK1γ1): 98 % control
Kinase activity (% control) (TAK1): 87 % control
Kinase activity (% control) (AMPKα1): 98 % control
Kinase activity (% control) (PKCα): 99 % control
Kinase activity (% control) (CaMKI): 100 % control
